SMILES strings stand for the structures. The source made the active and inactive calls. The rule behind the calls is not given here.

Experiment [1] concerns L1210. Briefly: Antiproliferative activity against mouse L1210 cells. The format is functional, cell-based. The gist of the method:
(§1)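 Murine L1210 cells were grown in suspension culture and proliferation was measured.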

Experiment [2] deals with Saccharomyces cerevisiae. Briefly: DNA damaging activity against […] assessed as drug concentration required to produce 12 mm zone of inhibition by agar diffusion assay. Type of experiment: functional, W303-1A. (In general: In agar diffusion tests the substance spreads into inoculated agar from a disc or well.)
Experiment [3] deals with L1210. The experiment in a line: Antiproliferative activity against mouse L1210 cells up to 32 uM. The format is functional, cell-based. The essentials:
as §1

Experiment [4] relates to Saccharomyces cerevisiae. Briefly: DNA damaging activity against […] assessed as drug concentration required to produce 12 mm zone of inhibition up to 800 ug/well by agar diffusion assay. The format is functional, organism-based. Particulars: W303-1A.

By IC50 is commonly meant the concentration needed to halve the response being measured. In the experiment with L1210 [1], `C[C@H]1CC[C@@]2(OC1)O[C@H]1C[C@H]3[C@@H]4CC[C@H]5C[C@@H](O)C[C@@H](O[C@H]6O[C@@H](C)[C@@H](O)[C@@H](O)[C@@H]6O)[C@]5(C)[C@H]4CC[C@]3(C)[C@H]1[C@@H]2C` [BRISBAGENIN FUCOSIDE] showed an IC50 of 5 µM. Moreover, the IC12 in the experiment with Saccharomyces cerevisiae [2] was determined as 2.6 µg. Moreover, the result with L1210 [3] was inactive.

Regarding `C[C@H]1CC[C@@]2(OC1)O[C@H]1C[C@H]3[C@@H]4CC[C@H]5C[C@@H](O)C[C@@H](O[C@H]6O[C@@H](C)[C@@H](OS(=O)(=O)O)[C@@H](O)[C@@H]6O)[C@]5(C)[C@H]4CC[C@]3(C)[C@H]1[C@@H]2C`, in the experiment on Saccharomyces cerevisiae [2], the IC12 is 3.5 µg. In addition, the result with L1210 [3] was inactive.

As to `C[C@H]1O[C@@H](O[C@H]2[C@@H](O)C[C@H](O[C@H]3[C@@H](O)C[C@H](O[C@H]4CC[C@@]5(C)[C@H](CC[C@@H]6[C@@H]5C[C@@H](O)[C@]5(C)[C@@H](C7=CC(=O)OC7)CC[C@]65O)C4)O[C@@H]3C)O[C@@H]2C)C[C@H](O)[C@@H]1O`, in the experiment on Saccharomyces cerevisiae [4], the result was inactive.

As to `C[C@@H]1O[C@@H](O[C@H]2CC[C@]3(C=O)[C@H]4CC[C@]5(C)[C@@H](C6=CC(=O)OC6)CC[C@]5(O)[C@@H]4CC[C@]3(O)C2)[C@H](O)[C@H](O)[C@H]1O`, the result in the experiment with Saccharomyces cerevisiae [4] was inactive.

On to `CO[C@H]1[C@H](O)[C@H](O[C@H]2CC[C@@]3(C)[C@H](CC[C@@H]4[C@@H]3CC[C@]3(C)[C@@H](C5=CC(=O)OC5)CC[C@]43O)C2)O[C@@H](C)[C@@H]1O`, for which the result in the experiment with Saccharomyces cerevisiae [4] was inactive.

Turning to `C[C@@H]1O[C@@H](O[C@H]2C[C@@H](O)[C@]3(CO)[C@H]4[C@H](O)C[C@]5(C)[C@@H](C6=CC(=O)OC6)CC[C@]5(O)[C@@H]4CC[C@]3(O)C2)[C@H](O)[C@H](O)[C@H]1O`, the result in the experiment with Saccharomyces cerevisiae [4] was inactive.

As to `C[C@H]1O[C@@H](O[C@H]2[C@@H](O)C[C@H](O[C@H]3[C@@H](O)C[C@H](O[C@H]4CC[C@@]5(C)[C@H](CC[C@@H]6[C@@H]5CC[C@]5(C)[C@@H](C7=CC(=O)OC7)[C@@H](O)C[C@]65O)C4)O[C@@H]3C)O[C@@H]2C)C[C@H](O)[C@@H]1O`, in the experiment on Saccharomyces cerevisiae [4], the outcome was inactive.

For the compound `CO[C@H]1C[C@H](O[C@H]2CC[C@]3(C=O)[C@H]4CC[C@]5(C)[C@@H](C6=CC(=O)OC6)CC[C@]5(O)[C@@H]4CC[C@]3(O)C2)O[C@H](C)[C@H]1O[C@H]1O[C@@H](CO)[C@H](O[C@@H]2O[C@H](CO)[C@@H](O)[C@H](O)[C@H]2O)[C@@H](O)[C@@H]1O`, in the experiment on Saccharomyces cerevisiae [4], the result was inactive.

The values are drawn from ChEMBL document CHEMBL1147365, “A screen for inhibitors of DNA recombination: identification of two new spirostanol glycosides from Chamaedorea linearis” (J Nat Prod, 1993).
